Data set [1] concerns the target MRP2 (Homo sapiens, UniProt Q92887). Kind of data set: CDF directional. Format: cell-based.
Data set [2] relates to MRP2 and/or MRP3. Kind of data set: Net CDF uptake into Caco-2 grown on 24-well plates after CDFA exposure. Particulars: 100 μM compound, 30 min with 5 μM CDFA, cells on plastic. Type of data set: cell-based, human.
In data set [3] the test system is esterase-mediated conversion of CDFA to CDF. Kind of data set: CDFA hydrolysis to CDF by Caco-2 cells. Type of data set: cell-based, human. The conditions noted are these: 100 μM compound. The essentials: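 Caco-2 cells from ATCC, used at passages 35–55, grown in DMEM with 10% FBS, 1% non-essential amino acids, 1 mM sodium pyruvate and 2 mM L-glutamine at 37°C in 5% CO2. CDFA was taken from a 5 mM stock in 1:1 DMSO:ethanol. CDF formation was expressed as specific activity per mg protein under initial-rate conditions, N = 3 per condition.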

The test system of data set [4] is Caco-2. Kind of data set: Lucifer yellow permeability in Caco-2. Type of data set: in vitro ADME, human. Particulars: control vs in the presence of 50 μM glyceollin.
The subject of data set [5] is genistein conjugative metabolism. Kind of data set: Genistein conjugative metabolism. Type of data set: in vitro ADME, human.
The test system of data set [6] is Caco-2. The experiment in a line: Genistein conjugate metabolite excretion from Caco-2. Type of data set: in vitro ADME, human.

“And” between values parts separate entries of the source, which are not always exact repeats. Identical values can stand only once.

MRP2, sequence (Q92887 whole entry): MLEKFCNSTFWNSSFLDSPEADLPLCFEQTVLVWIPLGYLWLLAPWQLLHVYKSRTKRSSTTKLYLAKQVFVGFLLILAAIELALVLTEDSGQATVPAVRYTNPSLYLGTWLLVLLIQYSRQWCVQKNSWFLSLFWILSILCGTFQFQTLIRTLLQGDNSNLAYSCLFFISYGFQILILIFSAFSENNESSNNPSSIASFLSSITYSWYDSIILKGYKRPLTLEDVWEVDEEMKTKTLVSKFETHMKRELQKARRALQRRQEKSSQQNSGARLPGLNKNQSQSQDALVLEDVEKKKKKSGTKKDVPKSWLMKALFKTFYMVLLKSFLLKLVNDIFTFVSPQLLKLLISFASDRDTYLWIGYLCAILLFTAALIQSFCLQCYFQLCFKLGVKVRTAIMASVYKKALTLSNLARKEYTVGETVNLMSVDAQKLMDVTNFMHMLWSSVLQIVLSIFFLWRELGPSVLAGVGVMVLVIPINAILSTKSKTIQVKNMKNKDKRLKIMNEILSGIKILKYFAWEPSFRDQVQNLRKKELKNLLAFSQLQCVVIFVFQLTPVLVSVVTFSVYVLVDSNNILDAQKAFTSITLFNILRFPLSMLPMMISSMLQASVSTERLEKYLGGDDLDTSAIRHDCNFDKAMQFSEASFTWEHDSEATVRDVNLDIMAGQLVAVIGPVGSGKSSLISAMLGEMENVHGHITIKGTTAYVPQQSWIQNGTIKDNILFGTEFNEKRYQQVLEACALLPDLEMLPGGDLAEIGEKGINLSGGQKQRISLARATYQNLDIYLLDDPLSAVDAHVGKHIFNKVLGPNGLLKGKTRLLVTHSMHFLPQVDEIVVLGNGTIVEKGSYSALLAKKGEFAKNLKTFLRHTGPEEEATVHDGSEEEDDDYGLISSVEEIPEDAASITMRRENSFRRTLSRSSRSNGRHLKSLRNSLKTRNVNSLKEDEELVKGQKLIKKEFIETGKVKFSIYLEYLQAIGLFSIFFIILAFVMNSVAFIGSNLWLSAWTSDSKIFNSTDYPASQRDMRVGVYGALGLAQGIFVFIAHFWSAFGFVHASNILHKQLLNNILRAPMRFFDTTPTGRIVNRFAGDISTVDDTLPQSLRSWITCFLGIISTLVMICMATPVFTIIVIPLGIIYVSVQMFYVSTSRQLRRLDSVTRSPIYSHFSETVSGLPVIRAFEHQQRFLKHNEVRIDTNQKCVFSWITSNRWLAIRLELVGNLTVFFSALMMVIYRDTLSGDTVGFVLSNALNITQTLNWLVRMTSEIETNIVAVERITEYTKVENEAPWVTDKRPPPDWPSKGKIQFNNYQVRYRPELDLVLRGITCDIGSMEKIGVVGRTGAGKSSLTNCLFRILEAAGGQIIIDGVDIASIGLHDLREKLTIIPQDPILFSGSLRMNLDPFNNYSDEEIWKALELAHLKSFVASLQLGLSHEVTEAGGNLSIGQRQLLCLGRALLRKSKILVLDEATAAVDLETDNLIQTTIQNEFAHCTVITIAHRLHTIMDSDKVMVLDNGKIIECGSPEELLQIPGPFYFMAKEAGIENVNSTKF

For `CN(C)C(=O)CCSC(SCCC(=O)O)c1cccc(/C=C/c2ccc3ccc(Cl)cc3n2)c1` (stereo not drawn) [MK-571], in data set [1] (100 μM compound vs control), the “CDF AB directional transport” value is on record as “statistically significant increase” and the “CDF BA directional transport” value is “statistically significant reduction”. Also, the “CDF cell concentration at the conclusion of the 2-hour incubation” value in data set [1] (100 μM compound, both transport directions) is reported as “reduced”. Besides, the “IC50 for reduction of CDF BA/AB permeability ratio” value in data set [1] (10, 30 or 100 μM compound) was determined as 22 µM. Also, in data set [2], the CDF uptake result is reported as “significant reduction”. The “rate of esterase-mediated conversion of CDFA to CDF” value in data set [3] is recorded as “did not alter”. For the same molecule, the “CDFA hydrolysis specific activity (initial rate)” value in data set [3] (5 μM CDFA, control 6.0) is listed as 8.5 nM/min/mg protein.

Consider Lucifer yellow, for which the lucifer yellow permeability in data set [4] is given as 0.13 ± 0.035 × 10^-5 cm/s.

glyceollin: the intracellular genistein conjugates in data set [5] (Caco-2) is 9 ± 2.7 pmoles/filter. Further, the “apical metabolite excretion rate” value in data set [6] is given as 6.5 ± 0.61 × 10^-5 nmoles/sec.

Take `O=c1c(-c2ccc(O)cc2)coc2cc(O)cc(O)c12` [genistein]: the “fraction of genistein metabolized to conjugates (Fm), average” value in data set [5] (control vs 30 μM glyceollin, average of two experiments) was 47% ± 10.5% and 47%.

Turning to “5 (and 6)-Carboxy-2′,7′-dichloroflourescein [CDF]”, the “CDF permeability, BA direction vs. AB direction” value in data set [1] (control conditions, no inhibitor) amounted to 3.7 ± 0.36 fold.
